Tested on: TLR4
Assay: Quantitative RT-PCR, LPS-stimulated THP-1 cells
Type: cell-based, human
Conditions: TIP3 50 μM 1 h, then LPS 4 h; normalized to GAPDH
Procedure, shortened: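 THP-1 cells pretreated with test compound (50 μM) for 1 h, then LPS (100 ng/ml) added for 4 h. Total RNA extracted with TRIzol and cDNA synthesised. SYBR Green qPCR run with primers for IL-1β, IL-6, IL-8, TNF-α, with β-actin and GAPDH as references. Relative expression calculated by the ΔΔCt method.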

Which results are given for DYDVCVCH [TIP3]?
IL-1β mRNA expression: inhibited LPS-induced mRNA expression; IL-6 mRNA expression: inhibited LPS-induced mRNA expression; IL-8 mRNA expression: inhibited LPS-induced mRNA expression of these cytokines and of IL-8; TNF-α mRNA expression: inhibited LPS-induced mRNA expression
